Measurements from ChEMBL document CHEMBL3392996, “Non-transpeptidase binding arylthioether β-lactams active against Mycobacterium tuberculosis and Moraxella catarrhalis” (2015).
Values after ≈ are worked out from the molar mass of the structure shown.

How the values were obtained:
Assay type in all cases: functional
[1] = tested on: Moraxella catarrhalis; experiment: Bactericidal activity against Moraxella catarrhalis clinical isolates incubated for 48 hrs by microdilution broth method and standard plating method
How it was run: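 Broth microdilution in Mueller-Hinton broth, 2-fold series from 500 to 15.6 μg/ml, with DMSO-only controls, 37 °C for 48 h. Wells showing no growth were plated (10 μL) on MH agar. MBC was the lowest concentration giving no growth on plating. Run in quadruplicate.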

[2] = tested on: Moraxella catarrhalis; experiment: Antimicrobial activity against Moraxella catarrhalis clinical isolates incubated for 48 hrs by microdilution broth method
How it was run: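 Stocks in DMSO were diluted at least 10-fold into Mueller-Hinton broth, then 2-fold serially diluted in MH from 500 to 15.6 μg/ml. Bacteria were added, with DMSO-only dilution controls, and incubated at 37 °C for 48 h. Growth was scored at 24 and 48 h. MIC was the lowest concentration with no growth. Run in quadruplicate.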

[3] = tested on: Mycobacterium tuberculosis; experiment: Antimicrobial activity against Mycobacterium tuberculosis H37Rv incubated for 48 hrs by microdilution broth method

For `O=C1CC(Sc2cc(C(F)(F)F)cc(C(F)(F)F)c2)N1` (racemic), the MBC [1] was 100 µg/mL (≈ 317 µM), the MIC [2] was 12.5 µg/mL (≈ 39.7 µM) and the MIC [3] was > 100 µg/mL.

With `O=C1CC([Se]c2ccccc2)N1C(=O)NCc1ccccc1` (racemic) the MBC [1] was 50 µg/mL (≈ 139 µM), the MIC [2] was 50 µg/mL (≈ 139 µM) and the MIC [3] was 25 µg/mL (≈ 69.6 µM).

For `O=C1CC(Sc2ccc(F)cc2)N1` (racemic), the MIC [2] was > 200 µg/mL and the MIC [3] was > 100 µg/mL.

`O=C1CC(Sc2ccc(F)cc2)N1C(=O)NCC(c1ccccc1)c1ccccc1` (racemic) was tested, and the MBC [1] was > 200 µg/mL, the MIC [2] was > 200 µg/mL and the MIC [3] was > 100 µg/mL.

In the case of `COc1ccccc1SC1CC(=O)N1C(=O)NCc1ccccc1` (racemic), the MBC [1] was 200 µg/mL (≈ 584 µM), the MIC [2] was 200 µg/mL (≈ 584 µM) and the MIC [3] was 125 µg/mL (≈ 365 µM).

In the case of `CSc1ccc(SC2CC(=O)N2)cc1` (racemic), the MBC [1] was 100 µg/mL (≈ 444 µM), the MIC [2] was 100 µg/mL (≈ 444 µM) and the MIC [3] was > 100 µg/mL.

With `COc1ccccc1SC1CC(=O)N1` (racemic) the MBC [1] was > 200 µg/mL, the MIC [2] was 100 µg/mL (≈ 478 µM) and the MIC [3] was 250 µg/mL (≈ 1190 µM).

Work on `O=C1CC(Sc2ccc(F)cc2Cl)N1C(=O)NCc1ccccc1` (racemic) yielded an MBC [1] of 25 µg/mL (≈ 68.5 µM), an MIC [2] of 12.5 µg/mL (≈ 34.3 µM) and an MIC [3] of 25 µg/mL (≈ 68.5 µM).

In the case of `COc1cccc(SC2CC(=O)N2)c1` (racemic), the MBC [1] was > 200 µg/mL, the MIC [2] was 100 µg/mL (≈ 478 µM) and the MIC [3] was > 100 µg/mL.

With `COc1cccc(SC2CC(=O)N2C(=O)NCc2ccccc2)c1` (racemic) the MBC [1] was 200 µg/mL (≈ 584 µM), the MIC [2] was 200 µg/mL (≈ 584 µM) and the MIC [3] was 100 µg/mL (≈ 292 µM).

For `O=C1CCN1C(=O)NCc1ccccc1`, the MIC [2] was > 100 µg/mL and the MIC [3] was > 100 µg/mL.

`CCNC(=O)N1C(=O)CC1Sc1ccc(F)cc1F` (racemic) was tested, and the MIC [3] was > 100 µg/mL.

For `O=C1CC(Sc2ccc([N+](=O)[O-])cc2)N1C(=O)NCc1ccccc1` (racemic), the MBC [1] was 25 µg/mL (≈ 70 µM), the MIC [2] was 3.12 µg/mL (≈ 8.74 µM) and the MIC [3] was 25 µg/mL (≈ 70 µM).

`O=C1CC(Sc2ccc(Cl)cc2Cl)N1C(=O)NCc1ccccc1` (racemic) showed an MBC [1] of 6.25 µg/mL (≈ 16.4 µM), an MIC [2] of 3.13 µg/mL (≈ 8.21 µM) and an MIC [3] of 25 µg/mL (≈ 65.6 µM).

With `CSc1ccc(SC2CC(=O)N2C(=O)NCc2ccccc2)cc1` (racemic) the MIC [3] was > 100 µg/mL.

`O=C1CC(Sc2ccc(F)cc2F)N1C(=O)NCc1ccccc1F` (racemic) was tested, and the MIC [3] was 50 µg/mL (≈ 136 µM).

`COc1ccc(SC2CC(=O)N2)cc1OC` (racemic) was tested, and the MBC [1] was 200 µg/mL (≈ 836 µM), the MIC [2] was 200 µg/mL (≈ 836 µM) and the MIC [3] was 250 µg/mL (≈ 1040 µM).

For `O=C1CC(Sc2ccc([N+](=O)[O-])cc2)N1` (racemic), the MBC [1] was 12.5 µg/mL (≈ 55.7 µM), the MIC [2] was 6.25 µg/mL (≈ 27.9 µM) and the MIC [3] was 25 µg/mL (≈ 111 µM).

Work on `O=C1CC(Oc2ccc([N+](=O)[O-])cc2)N1C(=O)NCc1ccccc1` (racemic) yielded an MBC [1] of 6.25 µg/mL (≈ 18.3 µM), an MIC [2] of 6.25 µg/mL (≈ 18.3 µM) and an MIC [3] of 250 µg/mL (≈ 732 µM).

`O=C1CC(Sc2ccccc2C(F)(F)F)N1C(=O)NCc1ccccc1` (racemic) gave an MBC [1] of 25 µg/mL (≈ 65.7 µM), an MIC [2] of 25 µg/mL (≈ 65.7 µM) and an MIC [3] of 125 µg/mL (≈ 329 µM).

`O=C1CC(Oc2ccc(C(F)(F)F)cc2)N1C(=O)NCc1ccccc1` (racemic) was tested, and the MBC [1] was > 200 µg/mL, the MIC [2] was 50 µg/mL (≈ 137 µM) and the MIC [3] was 125 µg/mL (≈ 343 µM).

In the case of `O=C1CC(Sc2ccc(F)cc2Cl)N1C(=O)NC(c1ccccc1)c1ccccc1` (racemic), the MBC [1] was > 200 µg/mL, the MIC [2] was > 200 µg/mL and the MIC [3] was 50 µg/mL (≈ 113 µM).

`COc1ccc(SC2CC(=O)N2C(=O)NCc2ccccc2)cc1` (racemic) gave an MBC [1] of 200 µg/mL (≈ 584 µM), an MIC [2] of 200 µg/mL (≈ 584 µM) and an MIC [3] of 125 µg/mL (≈ 365 µM).

`O=C1CC(Sc2ccccc2)N1C(=O)Nc1cccc2ccccc12` (racemic) showed an MIC [3] of 25 µg/mL (≈ 71.8 µM).

`O=C1CC(Oc2ccc([N+](=O)[O-])cc2)N1` (racemic) gave an MBC [1] of 50 µg/mL (≈ 240 µM), an MIC [2] of 50 µg/mL (≈ 240 µM) and an MIC [3] of 25 µg/mL (≈ 120 µM).

`O=C1CC(Sc2cccc(C(F)(F)F)c2)N1` (racemic) gave an MIC [2] of 200 µg/mL (≈ 809 µM) and an MIC [3] of 6.25 µg/mL (≈ 25.3 µM).

In the case of `COc1ccccc1CNC(=O)N1C(=O)CC1Sc1ccc(F)cc1F` (racemic), the MIC [3] was ≥ 100 µg/mL.

`O=C1CC(Oc2ccc(C(F)(F)F)cc2)N1` (racemic) showed an MBC [1] of 200 µg/mL (≈ 865 µM), an MIC [2] of 200 µg/mL (≈ 865 µM) and an MIC [3] of 250 µg/mL (≈ 1080 µM).

For `O=C1CC([Se]c2ccccc2)N1` (racemic), the MBC [1] was 6.25 µg/mL (≈ 27.6 µM), the MIC [2] was 6.25 µg/mL (≈ 27.6 µM) and the MIC [3] was 25 µg/mL (≈ 111 µM).

In the case of `O=C1CC(Sc2cccc3ccccc23)N1C(=O)NCc1ccccc1` (racemic), the MBC [1] was > 200 µg/mL, the MIC [2] was 200 µg/mL (≈ 552 µM) and the MIC [3] was > 100 µg/mL.
